Assay results: ChEMBL document CHEMBL4028845, “Design, Synthesis, and Properties of a Potent Inhibitor of Pseudomonas aeruginosa Deacetylase LpxC” (J Med Chem, 2017)
In brackets after ≈: the same amount, converted by molar mass.

Experiments:
[1] = biological target: T1, UDP-3-O-acyl-N-acetylglucosamine deacetylase (Pseudomonas aeruginosa (strain ATCC 15692 / PAO1 / 1C / PRS 101 / LMG12228), UniProt P47205); experiment: Inhibition of Pseudomonas aeruginosa LpxC using UDP-3-O-(R-hydroxydecanoyl)-N-acetylglucosamine as substrate preincubated for 30 mins followed by substrate addition measured after 20 mins by LC-MS/MS analysis
T1 sequence (P47205 whole entry): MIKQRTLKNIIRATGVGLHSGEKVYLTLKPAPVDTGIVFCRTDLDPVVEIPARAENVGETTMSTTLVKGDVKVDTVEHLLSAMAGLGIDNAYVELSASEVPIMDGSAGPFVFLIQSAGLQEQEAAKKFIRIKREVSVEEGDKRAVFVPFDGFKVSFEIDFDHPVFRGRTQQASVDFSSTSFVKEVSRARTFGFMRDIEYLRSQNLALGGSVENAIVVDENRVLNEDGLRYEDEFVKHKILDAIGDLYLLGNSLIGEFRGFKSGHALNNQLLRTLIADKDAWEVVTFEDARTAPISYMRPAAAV

Pseudomonas aeruginosa [2] = experiment: Antibacterial activity against Pseudomonas aeruginosa PAO1 K767 after 18 to 24 hrs; format: functional
Summary of the method: (§1)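 Broth MIC per CLSI guidelines in cation-adjusted Mueller Hinton broth. Compounds were dissolved and serially diluted in DMSO (carbapenems in water) before addition to plates. Incubation was at 37 °C for 18−24 h. MIC is the lowest concentration preventing visible growth. MIC50/MIC90 are the concentrations inhibiting 50% or 90% of isolates tested.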

Pseudomonas aeruginosa [3] = experiment: Antibacterial activity against mexAB-oprM deficient Pseudomonas aeruginosa K1119 after 18 to 24 hrs; format: functional; summary of the method: as §1
Pseudomonas aeruginosa [4] = experiment: Antibacterial activity against hypersusceptible Pseudomonas aeruginosa Z61 after 18 to 24 hrs; format: functional; summary of the method: as §1
[5] = Solubility of the compound at pH 6.8 by high throughput screening assay; format: physicochemical; conditions: buffer, read-out: solubility
[6] = Cytotoxicity against human K562 cells assessed as reduction in cell viability after 72 hrs by WST1 assay; format: cell-based
Summary of the method: (§2)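 Cells were grown and assayed in medium with 10% heat-inactivated FBS and exposed to compound for 72 h. Metabolic activity was read as WST-1 cleavage to formazan at A450, with puromycin as positive control. CC50 (50% reduction in viability) was calculated from dose-response curves.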

[7] = Cytotoxicity against human HepG2 cells assessed as reduction in cell viability after 72 hrs by WST1 assay; format: cell-based; summary of the method: as §2
[8] = Protein binding in mouse plasma; format: ADME, cell-free; conditions: read-out: PPB (converted)
[9] = Protein binding in rat plasma; format: ADME, cell-free; conditions: read-out: PPB (converted)
[10] = Protein binding in human plasma; format: ADME, cell-free; conditions: read-out: PPB (converted)
Pseudomonas aeruginosa [11] = experiment: Antibacterial activity against Pseudomonas aeruginosa clinical isolate after 18 to 24 hrs; format: functional

| Compound | IC50 [1] | MIC (Pseudomonas aeruginosa [2]) | MIC (Pseudomonas aeruginosa [3]) | MIC (Pseudomonas aeruginosa [4]) | solubility [5] | CC50 at 72 h [6] | CC50 at 72 h [7] | fraction unbound [8] | fraction unbound [9] | fraction unbound [10] | MIC50 (Pseudomonas aeruginosa [11]) | MIC90 (Pseudomonas aeruginosa [11]) |
| --- | --- | --- | --- | --- | --- | --- | --- | --- | --- | --- | --- | --- |
| CCc1ccc(-c2ccc(C(=O)N[C@H](C(=O)NO)[C@@H](C)NCC(=O)O)cc2)cc1 | 0.001 µM | 128 µg/mL (≈ 320 µM) | 1 µg/mL (≈ 2.5 µM) | 32 µg/mL (≈ 80.1 µM) |  |  |  |  |  |  |  |  |
| CCCCc1ccc(C(=O)N[C@H](C(=O)NO)[C@@H](C)N)cc1 | 0.0375 µM | 8 µg/mL (≈ 27.3 µM) | 0.5 µg/mL (≈ 1.7 µM) | 1 µg/mL (≈ 3.41 µM) | > 293 µg/mL | 42.3 µM | 125 µM |  |  |  |  |  |
| C[C@@H](N)[C@H](NC(=O)c1ccc(C#Cc2ccccc2)cc1)C(=O)NO | 0.00356 µM | 1 µg/mL (≈ 2.96 µM) | 0.25 µg/mL (≈ 0.741 µM) | 0.25 µg/mL (≈ 0.741 µM) |  | 29.5 µM |  | 0.086 | 0.072 | 0.081 |  |  |
| CC#CCOc1ccc(C(=O)NC(C(=O)NO)C(C)(C)N)cc1 (racemic) |  | 2 µg/mL (≈ 6.26 µM) | 0.25 µg/mL (≈ 0.783 µM) | 0.25 µg/mL (≈ 0.783 µM) |  |  |  |  |  |  |  |  |
| CCc1ccc(-c2ccc(C(=O)N[C@H](C(=O)NO)[C@@H](C)N)cc2)cc1 | 0.00146 µM | 2 µg/mL (≈ 5.86 µM) | 0.06 µg/mL (≈ 0.176 µM) | 0.25 µg/mL (≈ 0.732 µM) | 4 µg/mL (≈ 11.7 µM) | 7.37 µM | 12.8 µM |  |  |  |  |  |
| C[C@@H](N)[C@H](NC(=O)c1ccc(N2CCOCC2)cc1)C(=O)NO | 1.64 µM | > 128 µg/mL | 16 µg/mL (≈ 49.6 µM) | 32 µg/mL (≈ 99.3 µM) |  |  |  |  |  |  |  |  |
| NC[C@H]1O[C@H](O[C@H]2[C@H](O)[C@@H](O[C@H]3O[C@H](CO)[C@@H](O)[C@H](N)[C@H]3O)[C@H](N)C[C@@H]2N)[C@H](N)C[C@@H]1O [TOBRAMYCIN] |  |  |  |  |  |  |  |  |  |  | 2 µg/mL (≈ 4.28 µM) | > 128 µg/mL |
